Source: PubChem
A selection: hits, their analogues and other compounds. The true share with any hit is near 2.3%.
TRPC6 activator – activates the mouse TRPC6 cation channel; Q61143; HEK293-TRPC6 membrane potential dye fluorescence; active compounds read high; B-score at 10 µM; 0.13% of 310,000 active;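 active = B-score of the integrated fluorescence ratio above library mean plus 3 SD, and starting fluorescence ratio within library mean plus 5 SD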;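 also: higher score means more depolarization so channel activation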
TRPC6 inh – blocks the mouse TRPC6 cation channel | 1.1% of 310,000 active | HEK293-TRPC6, membrane potential dye, ACh-evoked depolarization; active compounds read low | B-score at 10 µM | Q61143;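 active = B-score under library mean minus 3 SD, initial fluorescence not abnormally high, positive integrated signal ratio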;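 also: B-score derived from integrated fluorescence ratio over the kinetic read; more negative B-score means stronger inhibition of depolarization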
TRPC4 block – blocks the mouse TRPC4 cation channel | 0.39% of 300,000 active | Q9QUQ5 | B-score at 10 µM | HEK293 TRPC4beta/mu-opioid, DAMGO-evoked Fluo4 calcium flux; active compounds read low | AID 2247;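 active = B-score over 3 SD under the library average, no early fluorescence shift, positive overall ratio signal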
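material = TRPC4beta/mu-opioid receptor HEK293 cell line | probe or stimulus = sequential submaximal and maximal DAMGO stimulation | compound dosing = one concentration per compound | measured by = Fluo4 Ca2+ flux fluorescence | evaluation = integrated fluorescence ratio relative to baseline, converted to per-well B score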
TRPC4 act – activators of mouse TRPC4 channel; Q9QUQ5; HEK293 TRPC4beta/mu-opioid, Fluo4 calcium fluorescence; active compounds read high; B-score at 10 µM; 0.49% of 310,000 active; AID 2237;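 active = B-score above 5 SD of library B-scores, and initial fluorescence ratio not above library mean plus 5 SD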;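 also: positive B-score marks a calcium rise read as TRPC4 activation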
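Material: TRPC4beta and mu-opioid receptor HEK293 stable cells | Incubation: 45 min room-temperature Fluo4 loading, 110 s read | Detection: Kinetic Fluo4 calcium fluorescence | Measure: Integrated baseline-normalised fluorescence ratio, converted to per-well B score | Benchmarks: Low control buffer alone, high control maximal DAMGO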
TRPC4 potent – allosteric potentiators of mouse TRPC4 channel. HEK293 TRPC4beta/mu-opioid, DAMGO EC20, Fluo-4 Ca2+ flux; active compounds read high. B-score at 10 µM. 0.42% of 310,000 active;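 active = B-score of calcium response area above 5 SD of library B-scores, with initial fluorescence ratio within 5 SD of library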
TRPC4 spec 2 – second check of whether TRPC6 inhibitors also affect mouse TRPC4 | HEK293 TRPC4/MOR, membrane potential dye fluorescence; channel activated by saturating DAMGO dose | AID 2776 | inhibition, % at 10 µM | shares compounds with TRPC6 inh | 42% of 920 active;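 active = compounds whose fluorescence signal differed from control wells by over 3 SD, either direction, in both duplicate plates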
TRPC4 spec – selectivity of TRPC6 inhibitors: effect on mouse TRPC4; shares compounds with TRPC6 inh; HEK293 TRPC4/mu-opioid, membrane potential fluorescence; activity change, negative = inhibition, % at 10 µM; 61% of 920 active; AID 2777;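 active = rise or fall in signal beyond 3 SD of buffer-only wells in both replicate plates, either sign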;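 also: integrated kinetic ratio of fluorescence range over baseline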
HEK293 counter 2 – second counter-screen for TRPC6 inhibitors: parental HEK293 cells. parental HEK293 membrane potential dye fluorescence; maximal acetylcholine challenge after compound addition. shares compounds with TRPC6 inh. signal change vs control, % at 10 µM. 31% of 920 active;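 active = membrane potential signal moving either way by over 3 SD of the maximum-effect control, in both duplicate plates, meaning non-specific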
HEK293 MPD ctr – checks TRPC6 inhibitor effects in parental HEK293 cells; membrane potential signal change, % at 10 µM; 60% of 920 active; AID 2780; parental HEK293 membrane potential dye fluorescence; shares compounds with TRPC6 inh;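 active = membrane potential signal shifting up or down by more than 3 SD of buffer-only wells, on both duplicate plates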
TRPC6 inh conf – mouse TRPC6 inhibitor confirmation; 43% of 3,300 active; AID 488960; shares compounds with TRPC6 inh; inhibition, % at 10 µM; HEK293-TRPC6, membrane potential dye, ACh-evoked depolarization;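 active = fluorescence ratio falls more than 5 SD below the full-stimulation control mean, in both duplicate runs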;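 also: integrated fluorescence ratio of peak minus minimum over baseline after agonist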
TRPC6 act conf – confirmation of mouse TRPC6 activators. shares compounds with TRPC6 inh. HEK293-TRPC6 membrane potential dye fluorescence, FDSS. activation, % at 10 µM. 11% of 2,800 active;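 active = ratio signal rise beyond 5 SD above unstimulated control wells' mean, seen in both duplicate runs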
A number is an active result.

Screening O=C(/C=C\c1ccccc1OC(=O)c1ccccc1F)c1cc2ccccc2o1 returned TRPC6 activator inactive, TRPC6 inh -7.1, TRPC4 block inactive, TRPC4 act inactive, TRPC4 potent inactive, TRPC4 spec 2 inactive, TRPC4 spec inactive, HEK293 counter 2 inactive, HEK293 MPD ctr inactive, TRPC6 inh conf inactive and TRPC6 act conf inactive.
`NC(=O)NC(=O)C(Nc1ccc2c(c1)CCC2)c1ccccc1` (configuration not stated) gave TRPC6 activator inactive, TRPC6 inh -7.2, TRPC4 block inactive, TRPC4 act inactive, TRPC4 potent inactive, TRPC4 spec 2 inactive, TRPC4 spec inactive, HEK293 counter 2 inactive, HEK293 MPD ctr inactive, TRPC6 inh conf inactive and TRPC6 act conf inactive.
`Cc1c(C)n(Cc2ccccc2)c2ncnc(NN)c12` gave TRPC6 activator inactive, TRPC6 inh inactive, TRPC4 block inactive, TRPC4 act inactive and TRPC4 potent inactive.
For CSc1ccc(CN(C)Cc2cc(=O)oc3c(C)c(C)ccc23)cc1 the results were TRPC6 activator inactive, TRPC6 inh inactive, TRPC4 block inactive, TRPC4 act inactive and TRPC4 potent inactive.
Nc1c2c(nc3ccccc13)N(C1CCCCC1)CC2 was read as TRPC6 activator inactive, TRPC6 inh -12, TRPC4 block -6, TRPC4 act inactive, TRPC4 potent inactive, TRPC4 spec 2 27%, TRPC4 spec -28%, HEK293 counter 2 -2.5%, HEK293 MPD ctr -388%, TRPC6 inh conf 109% and TRPC6 act conf inactive.
For O=C(NCc1ccccc1)C(c1ccc(F)cc1)N(C(=O)c1csnn1)c1ccccc1 (configuration not stated) the results were TRPC6 activator inactive, TRPC6 inh inactive, TRPC4 block inactive, TRPC4 act inactive and TRPC4 potent inactive.
COc1cc([N+](=O)[O-])ccc1-c1ccc(/C=N/NC(=O)c2ccccc2O)o1 was read as TRPC6 activator inactive, TRPC6 inh inactive, TRPC4 block inactive, TRPC4 act inactive and TRPC4 potent inactive.
`CC(C)(C)C(=O)NC(=S)NNC(=O)c1ccncc1` gave TRPC6 activator inactive, TRPC6 inh inactive, TRPC4 block inactive, TRPC4 act inactive and TRPC4 potent inactive.
COc1ccccc1OCCn1ccnc1 was read as TRPC6 activator inactive, TRPC6 inh inactive, TRPC4 block inactive, TRPC4 act inactive and TRPC4 potent inactive.
O=C(O)c1cccc(N=C2NC(=O)C(CO)(CO)S2)c1 was read as TRPC6 activator inactive, TRPC6 inh inactive, TRPC4 block inactive, TRPC4 act inactive and TRPC4 potent inactive.
For c1ccc(-c2nc(-c3ccccn3)nc(-c3ccccn3)n2)nc1 the results were TRPC6 activator inactive, TRPC6 inh -6.74, TRPC4 block inactive, TRPC4 act inactive, TRPC4 potent inactive, TRPC4 spec 2 inactive, TRPC4 spec -18.9%, HEK293 counter 2 4.0%, HEK293 MPD ctr -266.0%, TRPC6 inh conf inactive and TRPC6 act conf inactive.
`COc1cc(CNC2CCCCCCC2)cc(Br)c1OCC#N` gave TRPC6 activator inactive, TRPC6 inh inactive, TRPC4 block inactive, TRPC4 act inactive and TRPC4 potent inactive.
For c1ccc(Cn2c(-c3ccccc3)c[n+]3c2SCCC3)cc1 the results were TRPC6 activator inactive, TRPC6 inh -9.92, TRPC4 block inactive, TRPC4 act inactive, TRPC4 potent inactive, TRPC4 spec 2 inactive, TRPC4 spec inactive, HEK293 counter 2 39.5%, HEK293 MPD ctr inactive, TRPC6 inh conf 68.1% and TRPC6 act conf inactive.
Screening CC(=O)c1ccc(OCC(O)CN2CCN(Cc3ccccc3)CC2)cc1 (configuration not stated) returned TRPC6 activator inactive, TRPC6 inh inactive, TRPC4 block inactive, TRPC4 act inactive and TRPC4 potent inactive.
For Cc1ccc(CNCCC2=CCCCC2)cc1 the results were TRPC6 activator inactive, TRPC6 inh -7.1, TRPC4 block inactive, TRPC4 act inactive, TRPC4 potent inactive, TRPC4 spec 2 inactive, TRPC4 spec inactive, HEK293 counter 2 inactive, HEK293 MPD ctr inactive, TRPC6 inh conf inactive and TRPC6 act conf inactive.
Screening CCN(CC)S(=O)(=O)c1ccc(C(=O)NCCOC(=O)c2ccc(F)cc2F)cc1 returned TRPC6 activator inactive, TRPC6 inh inactive, TRPC4 block inactive, TRPC4 act inactive and TRPC4 potent inactive.
CCN(CC(=O)Nc1ccc(NC(C)=O)cc1)C(=O)C1COc2ccccc2O1 (configuration not stated) was read as TRPC6 activator inactive, TRPC6 inh inactive, TRPC4 block inactive, TRPC4 act inactive and TRPC4 potent inactive.
`Fc1cccc(Cc2noc(CN3CCN(C4CCc5ccccc5C4)CC3)n2)c1` (configuration not stated) gave TRPC6 activator inactive, TRPC6 inh -7.8, TRPC4 block inactive, TRPC4 act inactive, TRPC4 potent inactive, TRPC4 spec 2 inactive, TRPC4 spec 14%, HEK293 counter 2 290%, HEK293 MPD ctr 13% and TRPC6 inh conf inactive.
Screening COc1ccc(C(=O)C2CCCN(Cc3cn(C)nc3-c3ccccc3)C2)cc1F (configuration not stated) returned TRPC6 activator inactive, TRPC6 inh inactive, TRPC4 block inactive, TRPC4 act inactive and TRPC4 potent inactive.
